Measurements taken from ChEMBL document CHEMBL1130225, “Synthesis of a series of potent and orally bioavailable thrombin inhibitors that utilize 3,3-disubstituted propionic acid derivatives in the P3 position” (J Med Chem, 1997).
“And” between values parts separate entries of the source, which are not always exact repeats. Identical values can stand only once.

Tests used:
[1] = organism: Homo sapiens; assay: concentration of compound in human required to double the activated thromboplastin time; assay type: functional
[2] = Partition coefficient (logP); assay type: physicochemical; details: octanol/water
[3] = target: Plasma kallikrein (Homo sapiens, UniProt P03952); assay: Inhibitory activity against serine protease plasma kallikrein
In short: (§1)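 Inhibition constants (Ki) for each serine protease are the average of at least two determinations, with assay variation of ±10%.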

[4] = organism: Rattus norvegicus; assay: Final concentration in rat plasma; assay type: functional, organism-based
In short: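 Rats received an iv infusion at 10 µg/kg/min in saline for 120 min before a FeCl3 vascular insult. Plasma inhibitor level was measured at the end of the experiment.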

[5] = Clearance from dog plasma after intravenous injection of 1 mg/kg of compound; assay type: ADME, organism-based, Canis lupus familiaris; set-up: dose 1 mg/kg, route intravenous
[6] = target: Prothrombin (Homo sapiens, UniProt P00734); assay: Inhibition of Thrombin
[7] = Half-life period after, intravenous injection of 1 mg/kg in dogs; assay type: ADME, organism-based, Canis lupus familiaris; set-up: dose 1 mg/kg, route intravenous; details: dog, in vivo
[8] = Half-life period after, peroral injection of 5 mg/kg in dogs; assay type: ADME, organism-based, Canis lupus familiaris; set-up: dose 5 mg/kg, route oral; details: dog, in vivo, po
[9] = target: Plasminogen (Homo sapiens, UniProt P00747); assay: Inhibitory activity against serine protease plasmin
[10] = Oral bioavailability in rat (dose 10 mg/kg p.o.); assay type: ADME, organism-based; details: in vivo
In short: (§2)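 Rats were given a single oral dose of 10 mg/kg as a suspension in 1% methocel. Oral bioavailability (F, %) was then determined.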

[11] = Oral bioavailability in rat after peroral injection of 10 mg/kg of compound; assay type: ADME, organism-based; details: in vivo; in short: as §2
[12] = Oral bioavailability in dog after peroral injection of 5 mg/kg of compound; assay type: ADME, organism-based, Canis lupus familiaris; details: in vivo
In short: (§3)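 Dogs were given a single oral dose of 5 mg/kg as a suspension in 1% methocel. Oral bioavailability (F, %) was then determined.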

[13] = Area under curve was evaluated after intravenous injection of 1 mg/kg of compound in dogs; assay type: ADME, organism-based, Canis lupus familiaris; set-up: dose 1 mg/kg, route intravenous; details: dog, in vivo
[14] = organism: Rattus norvegicus; assay: concentration of compound in rat required to double the activated thromboplastin time; assay type: functional
[15] = Clearance from rat plasma after intravenous injection of 1 mg/kg of compound; assay type: ADME, organism-based; set-up: dose 1 mg/kg, route intravenous
[16] = Antithrombotic activity was assessed from the associated plasma protein binding in Human, determined in a thrombin chromogenic assay; assay type: functional
[17] = Half-life period after, intravenous injection of 1 mg/kg in rats; assay type: ADME, organism-based; set-up: dose 1 mg/kg, route intravenous; details: rat, in vivo
[18] = Oral bioavailability (5 mg/kg, oral) was determined in dogs; assay type: ADME, organism-based, Canis lupus familiaris; details: dog, in vivo; in short: as §3
[19] = target: Serine protease 1 (Homo sapiens, UniProt P07477); assay: In vitro inhibition of human trypsin.; in short: as §1
[20] = organism: Rattus norvegicus; assay: Antithrombotic activity was assessed from the associated plasma protein binding in rat, determined in a thrombin chromogenic assay; assay type: functional
[21] = Area under curve was evaluated after intravenous injection of 1 mg/kg of compound in rats; assay type: ADME, organism-based; set-up: dose 1 mg/kg, route intravenous; details: rat, in vivo
[22] = target: Coagulation factor X (Homo sapiens, UniProt P00742); assay: Inhibitory activity against serine protease Coagulation factor X; in short: as §1
[23] = target: Tissue-type plasminogen activator (Homo sapiens, UniProt P00750); assay: Inhibitory activity against serine protease TPA; in short: as §1
[24] = Concentration of inhibitor in human plasma required to double the activated thromboplastin time; assay type: functional
[25] = Oral bioavailability in rat (dose 10 mg/kg); assay type: ADME, organism-based; details: in vivo; in short: as §2
[26] = organism: Rattus norvegicus; assay: Concentration of inhibitor in rat plasma required to double the activated thromboplastin time; assay type: functional
[27] = concentration of compound in human plasma required to double the activated thromboplastin time; assay type: functional
[28] = Oral bioavailability (5 mg/kg) was determined in dogs; assay type: ADME, organism-based, Canis lupus familiaris; details: dog, in vivo; in short: as §3
[29] = organism: Rattus norvegicus; assay: Antithrombotic activity was assessed from the associated plasma protein binding in Rats, determined in a thrombin chromogenic assay; assay type: functional
[30] = organism: Rattus norvegicus; assay: concentration of compound in rat plasma required to double the activated thromboplastin time; assay type: functional

Sequence of Serine protease 1 (P07477 whole entry): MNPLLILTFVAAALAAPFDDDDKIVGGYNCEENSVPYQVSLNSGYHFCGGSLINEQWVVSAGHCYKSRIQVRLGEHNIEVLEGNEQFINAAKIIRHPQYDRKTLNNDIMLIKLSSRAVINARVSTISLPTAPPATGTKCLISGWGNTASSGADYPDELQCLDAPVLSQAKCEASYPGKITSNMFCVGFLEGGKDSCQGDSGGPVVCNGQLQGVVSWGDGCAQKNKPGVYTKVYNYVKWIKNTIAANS
Sequence of Plasminogen (P00747 97-580 limits assumed): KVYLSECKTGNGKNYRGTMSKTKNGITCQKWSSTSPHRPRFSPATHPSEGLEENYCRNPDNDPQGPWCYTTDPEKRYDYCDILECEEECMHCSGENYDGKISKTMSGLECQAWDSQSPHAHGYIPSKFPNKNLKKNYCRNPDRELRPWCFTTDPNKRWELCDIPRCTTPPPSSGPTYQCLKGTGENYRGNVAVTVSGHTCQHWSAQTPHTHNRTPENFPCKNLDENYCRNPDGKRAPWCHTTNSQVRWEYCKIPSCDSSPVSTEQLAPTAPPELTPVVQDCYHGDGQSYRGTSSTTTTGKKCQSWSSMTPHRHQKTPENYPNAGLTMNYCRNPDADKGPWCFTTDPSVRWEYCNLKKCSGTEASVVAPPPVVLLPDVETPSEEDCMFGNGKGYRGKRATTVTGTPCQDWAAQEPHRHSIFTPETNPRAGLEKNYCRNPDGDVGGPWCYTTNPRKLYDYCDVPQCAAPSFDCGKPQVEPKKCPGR
Sequence of Plasminogen (P00747 581-810 limits assumed): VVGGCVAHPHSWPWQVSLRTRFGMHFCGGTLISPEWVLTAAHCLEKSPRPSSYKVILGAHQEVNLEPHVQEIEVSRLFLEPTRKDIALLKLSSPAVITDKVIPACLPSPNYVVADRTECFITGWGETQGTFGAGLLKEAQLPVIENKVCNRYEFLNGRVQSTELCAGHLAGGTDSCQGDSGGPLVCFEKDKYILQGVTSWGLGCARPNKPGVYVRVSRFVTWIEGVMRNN
Sequence of Coagulation factor X (P00742 41-179 limits assumed): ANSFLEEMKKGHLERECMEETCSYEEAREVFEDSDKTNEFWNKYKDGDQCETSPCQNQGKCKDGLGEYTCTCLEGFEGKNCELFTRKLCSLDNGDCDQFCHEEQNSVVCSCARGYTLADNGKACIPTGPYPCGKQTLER
Sequence of Coagulation factor X (P00742 235-488 limits assumed): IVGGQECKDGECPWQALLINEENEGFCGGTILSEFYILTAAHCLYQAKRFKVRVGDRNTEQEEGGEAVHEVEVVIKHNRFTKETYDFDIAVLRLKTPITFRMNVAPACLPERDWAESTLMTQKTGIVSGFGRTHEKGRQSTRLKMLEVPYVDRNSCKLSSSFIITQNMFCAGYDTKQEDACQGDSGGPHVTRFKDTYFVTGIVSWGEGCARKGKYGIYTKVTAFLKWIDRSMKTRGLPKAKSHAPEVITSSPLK
Sequence of Tissue-type plasminogen activator (P00750 whole entry): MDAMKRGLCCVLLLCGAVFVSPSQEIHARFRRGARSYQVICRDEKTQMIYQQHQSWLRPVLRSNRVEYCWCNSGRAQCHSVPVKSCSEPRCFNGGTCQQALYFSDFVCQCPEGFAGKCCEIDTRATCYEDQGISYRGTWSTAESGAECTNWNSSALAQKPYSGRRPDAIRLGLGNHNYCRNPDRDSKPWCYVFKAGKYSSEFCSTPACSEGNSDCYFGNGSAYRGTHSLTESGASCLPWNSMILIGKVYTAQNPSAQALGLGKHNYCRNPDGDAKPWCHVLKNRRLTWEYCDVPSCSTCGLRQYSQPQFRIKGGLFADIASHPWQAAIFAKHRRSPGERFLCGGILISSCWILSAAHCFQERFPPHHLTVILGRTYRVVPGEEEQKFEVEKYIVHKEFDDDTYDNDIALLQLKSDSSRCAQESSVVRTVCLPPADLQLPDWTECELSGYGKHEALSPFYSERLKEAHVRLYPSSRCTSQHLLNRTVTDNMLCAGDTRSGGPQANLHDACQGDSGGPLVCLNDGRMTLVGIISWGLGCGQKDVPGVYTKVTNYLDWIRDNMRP
Sequence of Plasma kallikrein (P03952 20-390 limits assumed): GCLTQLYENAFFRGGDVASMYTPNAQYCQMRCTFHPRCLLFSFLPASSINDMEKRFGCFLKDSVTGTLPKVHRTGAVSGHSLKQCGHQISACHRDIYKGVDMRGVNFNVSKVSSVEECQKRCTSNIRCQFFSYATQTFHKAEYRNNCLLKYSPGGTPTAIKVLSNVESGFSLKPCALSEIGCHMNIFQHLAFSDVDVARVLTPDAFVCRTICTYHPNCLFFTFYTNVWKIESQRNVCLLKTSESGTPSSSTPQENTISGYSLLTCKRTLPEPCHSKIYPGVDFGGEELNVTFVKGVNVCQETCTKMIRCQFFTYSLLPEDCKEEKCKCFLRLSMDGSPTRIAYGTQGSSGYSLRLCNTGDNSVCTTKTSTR
Sequence of Plasma kallikrein (P03952 391-638 limits assumed): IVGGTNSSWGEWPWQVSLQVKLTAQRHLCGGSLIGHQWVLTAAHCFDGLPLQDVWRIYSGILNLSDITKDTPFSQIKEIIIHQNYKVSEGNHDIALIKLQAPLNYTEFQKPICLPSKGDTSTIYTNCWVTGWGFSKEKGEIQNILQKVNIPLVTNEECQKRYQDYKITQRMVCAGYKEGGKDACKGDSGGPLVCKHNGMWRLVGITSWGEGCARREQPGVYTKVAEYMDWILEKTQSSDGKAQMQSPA

`NC1CCC(CNC(=O)[C@@H]2CCCN2C(=O)CC(c2ccccc2)c2ccccc2)CC1.O=C(O)C(F)(F)F` (some centres not stated) gave a 2x APTT [1] of 0.67 µM, a logP [2] of 0.37 and a Ki [3] of over 1000 µM. It also gave a Concentration [4] of 1600 nM, a clearance [5] of 10.2 mL/min/kg and a Ki [6] of 0.002 µM. For the same compound, the half-life [7] was 2.92 h, the half-life [8] was 2.6 h and the Ki [9] was 744 µM. The bioavailability [10] was 10%, the bioavailability [11] was 10% and the bioavailability [12] was 58%. The AUC [13] was 3.81 µM·h, the “2x APTT” value [14] was 0.65 µM and the clearance [15] was 23.2 mL/min/kg. It also gave an Activity [16] of 7%, a half-life [17] of 4.47 h and a bioavailability [18] of 58%. The Ki [19] was 0.353 µM and 0.35 µM, the Activity [20] was 7% and the AUC [21] was 1.7 µM·h. The Ki [22] was 980 µM and the Ki [23] was over 1000 µM.
For `NC1CCC(CNC(=O)[C@@H]2CCCN2C(=O)CC(c2ccccc2)c2ccccn2)CC1` (single isomer, unassigned; diastereomer 2), the Ki [6] was 0.012 µM and the Ki [19] was 5 µM.
Compound `CC(CC(=O)N1CCC[C@H]1C(=O)NCC1CCC(N)CC1)(c1ccccc1)c1ccccc1` (some centres not stated) has a Ki [6] of 0.016 µM and a Ki [19] of 17 µM.
`NC1CCC(CNC(=O)[C@@H]2CCCN2C(=O)CC(c2ccccc2)c2cccnc2)CC1` (single isomer, unassigned; diastereomer 1) showed a Ki [6] of 0.01 µM and a Ki [19] of 2.8 µM.
For `CC1CNc2c(cccc2S(=O)(=O)N[C@@H](CCCNC(=N)N)C(=O)N2CCC(C)C[C@@H]2C(=O)O)C1` (single isomer, unassigned) [ARGATROBAN], the “2x APTT” value [24] was 0.28 µM.
Work on `NC1CCC(CNC(=O)[C@@H]2CCCN2C(=O)CC(c2cccnc2)c2ccc3c(c2)OCO3)CC1` (single isomer, unassigned; diastereomer 2) yielded a Concentration [4] of 4000 nM.
Compound `NC1CCC(CNC(=O)[C@@H]2CCCN2C(=O)CC(c2cccnc2)c2ccc3c(c2)OCO3)CC1` (stereo in doubt) has a Ki [6] of 0.0047 µM and a Ki [19] of 1.9 µM.
For `NC1CCC(CNC(=O)[C@@H]2CCCN2C(=O)CC(c2ccccc2)c2cccnc2)CC1` (single isomer, unassigned; diastereomer 2), the Concentration [4] was 2890 nM.
Work on `Cl.NC1CCC(CNC(=O)[C@@H]2CCCN2C(=O)CC2c3ccccc3C=Cc3ccccc32)CC1` (some centres not stated) yielded a logP [2] of 0.27, a Ki [3] of 775 µM and a Ki [6] of 0.003 µM. The Ki [9] was 414 µM, the bioavailability [25] was 51% and the Ki [19] was 1.6 µM. It also gave a Ki [22] of over 1000 µM and a Ki [23] of 268 µM.
In the case of `NC1CCC(CNC(=O)[C@@H]2CCCN2C(=O)CC(c2ccccc2)c2ccncc2)CC1` (single isomer, unassigned; diastereomer 2), the Ki [3] is reported as over 1000 µM, the Ki [6] is reported as 0.0034 µM and the Ki [9] is reported as 744 µM. The Ki [19] was 2.2 µM, the Ki [22] was 400 µM and the Ki [23] was 436 µM.
Work on `NC1CCC(CNC(=O)[C@@H]2CCCN2C(=O)CC(c2ccccc2)C2CCCCC2)CC1` (single isomer, unassigned; diastereomer 1) yielded a Ki [6] of 0.008 µM and a Ki [19] of 1.7 µM.
With `NC1CCC(CNC(=O)[C@@H]2CCCN2C(=O)CC(c2ccccc2)c2ccccn2)CC1` (single isomer, unassigned; diastereomer 1) the Ki [3] was 767 µM, the Ki [6] was 0.0018 µM and the Ki [9] was over 1000 µM. It also gave a Ki [19] of 0.89 µM, a Ki [22] of 370 µM and a Ki [23] of over 1000 µM.
With `NC1CCC(CNC(=O)[C@@H]2CCCN2C(=O)CC(c2ccccc2)C2CCCCC2)CC1` (single isomer, unassigned; diastereomer 2) the Ki [6] was 0.004 µM and the Ki [19] was 0.3 µM.
In the case of `NC1CCC(CNC(=O)[C@@H]2CCCN2C(=O)CC2c3ccccc3CCc3ccccc32)CC1.O=C(O)C(F)(F)F` (some centres not stated), the Ki [6] is reported as 0.017 µM and the bioavailability [25] is reported as 12%.
With `NC1CCC(CNC(=O)[C@@H]2CCCN2C(=O)CC(c2cccnc2)c2ccc3c(c2)OCO3)CC1.O=C(O)C(F)(F)F` (single isomer, unassigned; diastereomer 2) the logP [2] was -1.62, the “2x APTT” value [26] was 0.38 µM and the Ki [3] was 1000 µM. For the same compound, the Ki [6] was 0.00028 µM, the Ki [9] was 572 µM and the bioavailability [25] was under 5%. For the same compound, the Ki [19] was 2.6 µM, the “2x APTT” value [27] was 0.3 µM and the Ki [22] was 1000 µM. For the same compound, the Ki [23] was over 500 µM.
`NC1CCC(CNC(=O)[C@@H]2CCCN2C(=O)CC(c2ccccc2)c2ccncc2)CC1` (single isomer, unassigned; diastereomer 1) showed a Ki [6] of 0.029 µM and a Ki [19] of 19 µM.
For `NC1CCC(CNC(=O)[C@@H]2CCCN2C(=O)CC(c2ccccc2)c2cccnc2)CC1.O=C(O)C(F)(F)F` (single isomer, unassigned; diastereomer 2), the logP [2] was -0.64, the “2x APTT” value [26] was 0.59 µM and the Ki [3] was 476 µM. The Ki [6] was 0.0022 µM, the Ki [9] was over 1000 µM and the Activity [16] was 35%. For the same compound, the Ki [19] was 2.2 µM, the “2x APTT” value [27] was 0.47 µM and the Ki [22] was over 1000 µM. It also gave a bioavailability [28] of 8%, a Ki [23] of 746 µM and an Activity [29] of 56%.
For `Cl.NC1CCC(CNC(=O)[C@@H]2CCCN2C(=O)CC(C2CCCCC2)C2CCCCC2)CC1` (some centres not stated), the logP [2] was 1.96, the Ki [3] was 170 µM and the Concentration [4] was 658 nM. For the same compound, the Ki [6] was 0.014 µM, the Ki [9] was 176 µM and the “2x APTT” value [30] was 7.2 µM. It also gave a bioavailability [10] of 56%, an Activity [16] of 1% and a Ki [19] of 2.5 µM. For the same compound, the Activity [20] was 6%, the “2x APTT” value [27] was 7.1 µM and the Ki [22] was 220 µM. It also gave a Ki [23] of 84 µM.
